Tests used:
[1] = Chemical stability in phosphate buffer solution at pH 1.10 to 6.84 at 60 degC up to 24 hrs by HPLC analysis; type: physicochemical; conditions: pH 1.1, 24 h
Summary of the method: (§1)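 Phosphate buffers at pH 1.10, 4.02, 6.84, 9.14 and 12.02, held at 37 °C and at 60 °C. Remaining compound quantified by HPLC at 0, 1, 2, 4, 8, 16 and 24 h.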

Mus musculus [2] = test: Hepatoprotective activity in Kunming mouse assessed as reduction of CCL4-induced increase of serum AST level at 4 mg/kg, ip administered 0.5 hrs before CCL4 challenge measured after 16 hrs; type: functional; conditions: route intraperitoneal
Summary of the method: (§2)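 Adult male Kunming mice (20–22 g), fasted the day before, in groups of ten. Compound given ip at 1, 2 or 4 mg/kg, followed 0.5 h later by ip CCl₄ (5 mL/kg as 0.2% peanut oil solution). Controls: saline alone, and CCl₄ alone. Orbital blood taken at 16 h; serum assayed for ALT and AST. Mean ± S.D., compared with the CCl₄ group.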

Mus musculus [3] = test: Hepatoprotective activity in Kunming mouse assessed as reduction of CCL4-induced increase of serum AST level at 1 mg/kg, ip administered 0.5 hrs before CCL4 challenge measured after 16 hrs; type: functional; conditions: route intraperitoneal; summary of the method: as §2
Mus musculus [4] = test: Hepatoprotective activity in Kunming mouse assessed as reduction of CCL4-induced increase of serum ALT level at 4 mg/kg, ip administered 0.5 hrs before CCL4 challenge measured after 16 hrs; type: functional; conditions: route intraperitoneal; summary of the method: as §2
Mus musculus [5] = test: Hepatoprotective activity in Kunming mouse assessed as reduction of CCL4-induced increase of serum AST level at 2 mg/kg, ip administered 0.5 hrs before CCL4 challenge measured after 16 hrs; type: functional; conditions: route intraperitoneal; summary of the method: as §2
Mus musculus [6] = test: Hepatoprotective activity in Kunming mouse assessed as reduction of CCL4-induced increase of serum ALT level at 2 mg/kg, ip administered 0.5 hrs before CCL4 challenge measured after 16 hrs; type: functional; conditions: route intraperitoneal; summary of the method: as §2
[7] = Aqueous solubility in water after 24 hrs by HPLC analysis; type: physicochemical
Summary of the method: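 Water (10 mL) added to the solid; sonicated 5 min, then stirred 24 h in a 25 °C water bath. Centrifuged at 10 000 rpm for 10 min, supernatant membrane-filtered and quantified by HPLC.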

Mus musculus [8] = test: Hepatoprotective activity in Kunming mouse assessed as reduction of CCL4-induced increase of serum ALT level at 1 mg/kg, ip administered 0.5 hrs before CCL4 challenge measured after 16 hrs; type: functional; conditions: route intraperitoneal; summary of the method: as §2
Plasma = test: Stability in mouse plasma up to 12 hrs by HPLC analysis; type: ADME, cell-free
Summary of the method: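 Aqueous compound solution (1.0 mL, 50 stock) added to 5 mL mouse plasma, kept at 37 ± 1 °C. 200 aliquots taken at 0, 1, 2, 4, 8 and 12 h, mixed with 400 acetonitrile for 5 min, centrifuged at 10 000 rpm for 5 min, and supernatant analysed by HPLC.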

[9] = Chemical stability in phosphate buffer solution at pH 1.10 to 12.02 at 37 degC up to 24 hrs by HPLC analysis; type: physicochemical; conditions: pH 1.1, 24 h; summary of the method: as §1
Mus musculus [10] = test: In vivo metabolic stability in Kunming mouse assessed as 5-(4-hydroxyphenyl)-3H-1,2-dithiole-3-thione level in plasma at 10 mg/kg, ip measured up to 8 hrs by HPLC analysis; type: ADME, organism-based; design: dose 10 mg/kg, route intraperitoneal
Summary of the method: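 Male Kunming mice, ten groups of four, given 10.00 mg/kg ip. Orbital blood (0.5 mL) taken into heparinized tubes at 0.02–8 h. Plasma precipitated with 2 volumes acetonitrile, sonicated, centrifuged, and analysed by HPLC at 354 nm. Plasma calibration curve spans 0.05–31.11 with six points; QC at three levels.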

SMILES | Stability [1] | Activity (Mus musculus [2]) [IU/L] | Activity (Mus musculus [3]) [IU/L] | Activity (Mus musculus [4]) [IU/L] | Activity (Mus musculus [5]) [IU/L] | Activity (Mus musculus [6]) [IU/L] | solubility at 24 h [7] [µg/mL] | Activity (Mus musculus [8]) [IU/L] | Stability (Plasma) | Stability [9] | Stability (Mus musculus [10])
Cl.S=c1cc(-c2ccc(OCCN3CCCC3)cc2)ss1 | Stable | 607.8 | 501.2 | 561.5 | 582.9 | 535.9 | > 20000 | 416.6 | Stable | Stable | 
S=c1cc(-c2ccc(OCC[n+]3ccccc3)cc2)ss1.[Br-] | Stable | 784.3 | 559.2 | 685 | 617.8 | 630.1 | 2300 | 426.1 | Stable | Stable | 
CC[N+](CC)(CC)CCOc1ccc(-c2cc(=S)ss2)cc1.[Br-] | Stable |  |  |  |  |  | 3500 |  | Stable | Stable | 
COc1ccc(-c2cc(=S)ss2)cc1 [ANETHOLTRITHION] | Stable | 407.1 | 269.6 | 177.2 | 265.9 | 112.4 | < 10 | 150.7 | Stable | Stable | 
Cl.S=c1cc(-c2ccc(OCCN3CCOCC3)cc2)ss1 | Stable | 824.9 | 851.7 | 457.7 | 552.5 | 468 | > 20000 | 595.4 | Stable | Stable | 
Oc1ccc(-c2cc(=S)ss2)cc1 | Stable |  |  |  |  |  | < 130 |  | Stable | Stable | 
Cl.S=c1cc(-c2ccc(OCCN3CCCCC3)cc2)ss1 | Stable | 423.9 | 920.6 | 382.9 | 416.8 | 259.6 | > 20000 | 169.3 | Stable | Stable | 
CN(C)c1cc[n+](CCOc2ccc(-c3cc(=S)ss3)cc2)cc1.[Br-] | Stable |  |  |  |  |  | 2800 |  | Stable | Stable | 
CN(C)CCOc1ccc(-c2cc(=S)ss2)cc1.Cl | Stable | 284.1 | 310.9 | 171.6 | 215.7 | 109.7 | > 20000 | 216.5 | Stable | Stable | Stable
